The results in this text go back to the RNAGym collection of RNA variant scans (doi:10.1126/science.aae0568).

First the molecules themselves.
B1: tRNA (parent)
chain: GUUCCGUUGGCGUAAUGGUAACGCGUCUCCCUCCUAAGGAGAAGACUGCGGGUUCGAGUCCCGUACGGAACG

This sample holds only a part of the variants without activity.

Variants of B1 are the subject of the series. As to the kind of experiment: yeast fitness relative to wild type (ratio to wild type); higher = fitter; tRNA-Arg(CCU), competitive growth, 37 C, YPD. The procedure, abridged: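 Variants of the tRNA-Arg(CCU) gene, chemically synthesised with a 3% per-site mutation rate at 69 sites, were placed at the native genomic locus in Saccharomyces cerevisiae. The pooled strains were competed in YPD at 37°C for 24 hours in six parallel replicates. Gene amplicons from the start population and from each end population were read by 100-nucleotide paired-end sequencing. Darwinian fitness relative to wild type came from changes in genotype frequencies; genotypes needed ≥ 100 starting reads, and estimates < 0.5 were set to 0.5.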
For the variant GUUCCGUUGGCGUAAUGGUACCGCGUCUCCCUCCUACGGAGAAGACUGCGGGUUGGAAUCCCGUACGGAACG [A21C A37C C55G G58A], the yeast fitness was ≤ 0.5.

With GUUCCGUUGGCGUAAUGGUACCGCGUCUCCCUCCUAAGGAGAAGACUGCGGGUUCGAGUCCCGUACGGAACG [A21C], the yeast fitness came to 0.973. Next, GUUCCGUUGGCGUAAUGGUUACGCGACUCCCUCCUAAGGAGAAGACUGCGGGUUCGAGUCCCGUCCCGAACG [A20U U26A A65C G67C]: 0.563; GUUCCGUUGGCGUAAUGGUUACGCGUCUCCCUCCUAAGGAGAAGACUGCAGGUUCGAGUCCCGUUCGGAACG [A20U G50A A65U]: ≤ 0.5. In the case of GUUCCGUUGGCGUAAUGGUUACGCGUCUCCCUCCUAAGGAGAAGACUCCGGGUUCGAGUCGCGUAUGGAACG [A20U G48C C61G C66U], the yeast fitness is 0.505. In the case of GUUCCGUUGGCGUAAUGGUUACGCGUCUCCCUCCUAAGGAGAAGACCGCGGGUUCGAGUGCCGUUCGGAGCG [A20U U47C C60G A65U A70G], the yeast fitness came out at 0.573. In the case of GUUCCGUUGGCGUAAUGGUUACGCGUCUCCCUCCUAAGGAGAAGACUACGGGUUCGAGUCCCGCACGGAACG [A20U G48A U64C], the yeast fitness amounted to 0.589. Turning to GUUCCGUUGGCGUAAUGGUUACGCGUCUCCCUCCUAAGGAGAAGACUGCGGGUUCGAGUCCCGUACUGAACG [A20U G67U], the yeast fitness was 0.681.

In the case of GUUCCGUUGGCGUAAUGGUUACGCGUCCCCCUCCUAAGGAGAAGACUGUGGGUUCGAGUCCCGUACGGAACG [A20U U28C C49U], the yeast fitness is 0.61. Next, GUUCCGUUGGCGUAAUGGUUACGCGUCUCCCUCCUAAGGAGAAAACUGCGGGUUCGAGUCCCGUACGGAACG [A20U G44A]: 0.662; GUUCCGUUGGCGUAAUGGUUACGCGUCUCCCUCCUAAGGAGAAGACUGCAGGUUCGUGUCCCGUACGGAACG [A20U G50A A57U]: 0.529; GUUCCGUUGGCGUAAUGGUUACGCGUCUCCCUCCUAAGGAGAAGACGGCGGGUUCGAGUCCGGUACGAAACG [A20U U47G C62G G68A]: ≤ 0.5.

In the case of GUUCCGUUGGCGUAAUGGUUACGCGUCUCCCUCCCAAGGAGAAGACUGUGGGUUUGAGUCCCGCACGGAACG [A20U U35C C49U C55U U64C], the yeast fitness came to 0.588. The same measure for GUUCCGUUGGCGUAAUGGUACCGCGUCUCCCUCCUAAGGAGAAGUCUGCGGAUUCGAGUCCCGUACGGAACG [A21C A45U G52A]: 0.503. In the case of GUUCCGUUGGCGUAAUGGUUACGCGUCUCCCUCCUAAGGAGAAGACUGCGGGUUCGAGUCCCGCACGGCACG [A20U U64C A69C], the yeast fitness stood at 0.657. For GUUCCGUUGGCGUAAUGGUACCGCGUCUCCCUCCUCAGGAGAAGACUGCGGGUUCGAGUCCCGUACGGAACG [A21C A36C], the yeast fitness was found to be 0.697. Take GUUCCGUUGGCGUAAUGGUUACGCGUCUCCCUCCAAAAGAGAAGACUGCGGGUUCGAGUCCCGUACGGAACG [A20U U35A G38A]: the yeast fitness worked out at 0.613.

GUUCCGUUGGCGUAAUGGUUACGCGUCACCCUCCUAAGGAGAAGACUGCGGGUUCGAGUCCCGUACGGUACG [A20U U28A A69U]: the yeast fitness amounted to 0.585.

As to GUUCCGUUGGCGUAAUGGUACCGCGUCUCCCUCCUAAGGAGAAGCCUGUGGGUCCGAGUCCCGUACGGAACG [A21C A45C C49U U54C], the yeast fitness was ≤ 0.5. In the case of GUUCCGUUGGCGUAAUGGUUACGCGUCUCCCUCCUAAGGAGAAGACAGCGGGUUCGAGUCCCGUACGGAACG [A20U U47A], the yeast fitness was 0.673. For the variant GUUCCGUUGGCGUAAUGGUACCGCGUCUCCCUCCUAAGGAGUAGACUGCGGGUUCGAAUCCCGUACGGAACG [A21C A42U G58A], the yeast fitness stood at 0.549. The same measure for GUUCCGUUGGCGUAAUGGUUACGCGUCGCCCUUCGAAGGAGAAGACUGCGGGUUCGAGUACCGUACGGAACG [A20U U28G C33U U35G C60A]: ≤ 0.5; for GUUCCGUUGGCGUAAUGGUACCGCGUCUCCCUCCUAAGGAGAAGUCUGCGGAUUCGAGUCCAGUACGGAACG [A21C A45U G52A C62A]: ≤ 0.5; for GUUCCGUUGGCGUAAUGGUUACGCGUCUCCCUCCUAAGGAGAAGACUGCGGGUUCAAGUCCCGUACGGAACG [A20U G56A]: 0.922. Next, GUUCCGUUGGCGUAAUGGUUACGCGACUCCCUCCUAAGGAGAGGACUGCGGGUUCGAGUCCCGUACGGAACG [A20U U26A A43G]: ≤ 0.5; GUUCCGUUGGCGUAAUGGUUACGCGUCUCCCUCCUAAGGAGAAGACUCCGGGUUCGAGUCCCGUACGGAACG [A20U G48C]: 0.84; GUUCCGUUGGCGUAAUGGUUACGCGUCUCCCUCCUAAGGAGAACACUGCGGGUUAGAGUCCCGUACGGAACG [A20U G44C C55A]: ≤ 0.5. In the case of GUUCCGUUGGCGUAAUGGUACCGCGUCUCCCUCCUAUGGAGAAGACUGCGAGUUCGAGUCCCGUACGGAACG [A21C A37U G51A], the yeast fitness was ≤ 0.5. Take GUUCCGUUGGCGUAAUGGUUACGCGUCUCCCCCCUAACGAGAAGACUGCGGGUUCGAGUCCCGUGCGGAACG [A20U U32C G38C A65G]: the yeast fitness was ≤ 0.5. For GUUCCGUUGGCGUAAUGGUACCGCGUCUCCCUCCUAAGGAGUAGACUGCGGGUACGAGUCCCGUACGGAACG [A21C A42U U54A], the yeast fitness was ≤ 0.5.

As for GUUCCGUUGGCGUAAUGGUUACGCGUCUCCCACCUAAGGAGAAGACUGCGGGUUCGAGUCCCGUACGGAACG [A20U U32A], the yeast fitness worked out at 0.78. As for GUUCCGUUGGCGUAAUGGUUACGCGUCUCCCCCCUAAGGAGAAGACUGCGGGUUCGAGUCCCGUACGGAACG [A20U U32C], the yeast fitness was determined as 0.882. Take GUUCCGUUGGCGUAAUGGUUACGCGCCUCCCUCCUAAGGAGAAGAUUGCGAGUUCGAGUCCCGUACGGAACG [A20U U26C C46U G51A]: the yeast fitness was ≤ 0.5. The same measure for GUUCCGUUGGCGUAAUGGUUACGCGUCUCCCUCCUAAGGAGAAGACAGCGGGUUCGAGUCCCGUACGGAGCG [A20U U47A A70G]: 0.62; for GUUCCGUUGGCGUAAUGGUACCGCGUCUCCCUCCUAGGGAGAAGACUGCGGGUUCGAGGCCCGUACGGAACG [A21C A37G U59G]: ≤ 0.5; for GUUCCGUUGGCGUAAUGGUUACGCGUCUCCCUCCUAAGGAGAAGACUGCAGGUUCGAGCCCCGUACCGAACG [A20U G50A U59C G67C]: ≤ 0.5. In the case of GUUCCGUUGGCGUAAUGGUUACGCGUCUCCCUCCUAAGGAGAAGACUGCGAGUUCGAGUCCCGUACGGAACG [A20U G51A], the yeast fitness was found to be 0.811. The same measure for GUUCCGUUGGCGUAAUGGUUACGCGACUCCCUCCUAAGGAGAAGACUGCGGGUUCGAGUCACGUACGGCACG [A20U U26A C61A A69C]: ≤ 0.5.
